In ChEMBL document CHEMBL5154713, “Illuminating a Dark Kinase: Structure-Guided Design, Synthesis, and Evaluation of a Potent Nek1 Inhibitor and Its Effects on the Embryonic Zebrafish Pronephros” (J Med Chem, 2022):

How the values were obtained:
[1] = biological target: Protein-tyrosine kinase 6 (Homo sapiens) (UniProt Q13882); assay: Inhibition of recombinant full length human BRK assessed as residual activity at 1 uM using poly(Glu, Tyr) 4:1 as substrate incubated for 40 mins in presence of [gamma-33ATP] by scintillation counting based radiometry assay relative to control
Summary of the method: (§1)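 Commercial radiometric panel of 50 kinases. Each recombinant human kinase was tested at a single compound concentration of 1 μM. ATP was set within 15 μM of the apparent Km for ATP for each kinase. Residual activity is relative to control and is the mean of two independent experiments.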

[2] = Toxicity in wild-type Zebrafish embryos assessed as effect on normal eye development at 0.05 to 30 uM measured upto 120 hrs; parameters: species or system Danio rerio; conditions: in vivo, dose 0.05-30 µM
Summary of the method: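 Wild-type embryos, 15 per group with intact chorions, dosed at 6 hpf with 0.05–30 μM final concentrations in E3, diluted from a DMSO stock. Survival checked every 24 h by heartbeat over 120 h, and phenotypes assessed visually. At least triplicate, 5 replicates at 30 μM.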

[3] = biological target: Serine/threonine-protein kinase mTOR (Homo sapiens) (UniProt P42345); assay: Inhibition of human full length recombinant MTOR assessed as residual activity at 1 uM incubated for 40 mins in presence of [gamma 33P]-ATP by radiometric scintillation counting assay relative to control; summary of the method: as §1
[4] = biological target: MAP kinase-activated protein kinase 5 (Homo sapiens) (UniProt Q8IW41); assay: Inhibition of human full length PRAK assessed as residual activity at 1 uM using KKLRRTLSVA as substrate incubated for 40 mins in presence of [gamma 33P]-ATP by radiometric scintillation counting assay relative to control; summary of the method: as §1
[5] = biological target: Serine/threonine-protein kinase pim-1 (Homo sapiens) (UniProt P11309); assay: Inhibition of human full length recombinant Pim1 assessed as residual activity at 1 uM using KKRNRTLTV as substrate incubated for 40 mins in presence of [gamma 33P]-ATP by radiometric scintillation counting assay relative to control; summary of the method: as §1
[6] = biological target: CDK6/cyclin D3 (Homo sapiens) (UniProt P30281+Q00534); assay: Inhibition of human full length recombinant CDK6/CyclinD3 assessed as residual activity at 1 uM using histone H1 as substrate incubated for 40 mins in presence of [gamma 33P]-ATP by radiometric scintillation counting assay relative to control; format: protein-complex assay; summary of the method: as §1
Homo sapiens = species on record: Homo sapiens; assay: Inhibition of human full length recombinant CDK2/cyclinE assessed as residual activity at 1 uM using histone H1 as substrate incubated for 40 mins in presence of [gamma 33P]-ATP by radiometric scintillation counting assay relative to control; summary of the method: as §1
[7] = biological target: RAC-alpha serine/threonine-protein kinase (Homo sapiens) (UniProt P31749); assay: Inhibition of human full length Akt1 assessed as residual activity at 1 uM using GRPRTSSFAEGKK as substrate incubated for 40 mins in presence of [gamma 33P]-ATP based radiometric scintillation counting assay relative to control; summary of the method: as §1
RAC-alpha serine/threonine-protein kinase (Homo sapiens), sequence (P31749 whole entry): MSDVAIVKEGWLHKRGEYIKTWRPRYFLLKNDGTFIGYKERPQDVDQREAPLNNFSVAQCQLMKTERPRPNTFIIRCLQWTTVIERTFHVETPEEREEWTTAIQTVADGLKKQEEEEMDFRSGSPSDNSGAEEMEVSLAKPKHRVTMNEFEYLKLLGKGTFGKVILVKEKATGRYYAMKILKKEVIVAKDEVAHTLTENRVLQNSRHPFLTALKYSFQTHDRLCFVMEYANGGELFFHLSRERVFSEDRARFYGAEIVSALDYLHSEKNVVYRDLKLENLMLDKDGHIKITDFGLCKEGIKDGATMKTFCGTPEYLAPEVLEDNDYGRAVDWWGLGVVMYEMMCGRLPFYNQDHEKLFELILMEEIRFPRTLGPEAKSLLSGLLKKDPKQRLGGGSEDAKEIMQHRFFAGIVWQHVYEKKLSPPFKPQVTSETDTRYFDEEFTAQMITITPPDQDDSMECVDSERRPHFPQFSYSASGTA

MAP kinase-activated protein kinase 5 (Homo sapiens), sequence (Q8IW41 whole entry): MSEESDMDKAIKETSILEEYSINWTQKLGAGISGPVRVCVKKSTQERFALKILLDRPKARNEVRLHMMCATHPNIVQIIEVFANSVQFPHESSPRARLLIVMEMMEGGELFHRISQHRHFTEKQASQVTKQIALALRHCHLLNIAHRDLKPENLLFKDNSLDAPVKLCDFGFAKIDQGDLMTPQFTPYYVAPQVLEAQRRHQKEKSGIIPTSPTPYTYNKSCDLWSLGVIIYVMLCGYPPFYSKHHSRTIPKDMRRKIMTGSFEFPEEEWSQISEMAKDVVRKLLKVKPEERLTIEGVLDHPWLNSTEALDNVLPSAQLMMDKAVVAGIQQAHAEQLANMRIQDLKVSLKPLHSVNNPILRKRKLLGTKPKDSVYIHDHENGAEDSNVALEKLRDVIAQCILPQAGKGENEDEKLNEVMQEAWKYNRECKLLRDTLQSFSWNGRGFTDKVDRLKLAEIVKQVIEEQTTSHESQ
Protein-tyrosine kinase 6 (Homo sapiens), sequence (Q13882 whole entry, looked up): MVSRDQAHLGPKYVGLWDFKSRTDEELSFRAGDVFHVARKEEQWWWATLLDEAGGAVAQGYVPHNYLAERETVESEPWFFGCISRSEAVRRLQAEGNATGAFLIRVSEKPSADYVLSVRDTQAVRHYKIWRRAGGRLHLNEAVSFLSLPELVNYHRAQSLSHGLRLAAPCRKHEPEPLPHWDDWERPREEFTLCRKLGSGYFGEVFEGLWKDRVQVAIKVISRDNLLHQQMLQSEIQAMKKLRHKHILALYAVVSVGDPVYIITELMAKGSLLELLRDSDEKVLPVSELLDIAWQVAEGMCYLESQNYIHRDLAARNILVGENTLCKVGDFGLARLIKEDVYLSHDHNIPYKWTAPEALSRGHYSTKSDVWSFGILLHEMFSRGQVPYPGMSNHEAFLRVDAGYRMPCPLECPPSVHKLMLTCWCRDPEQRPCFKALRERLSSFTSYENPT
Serine/threonine-protein kinase pim-1 (Homo sapiens), sequence (P11309 whole entry, looked up): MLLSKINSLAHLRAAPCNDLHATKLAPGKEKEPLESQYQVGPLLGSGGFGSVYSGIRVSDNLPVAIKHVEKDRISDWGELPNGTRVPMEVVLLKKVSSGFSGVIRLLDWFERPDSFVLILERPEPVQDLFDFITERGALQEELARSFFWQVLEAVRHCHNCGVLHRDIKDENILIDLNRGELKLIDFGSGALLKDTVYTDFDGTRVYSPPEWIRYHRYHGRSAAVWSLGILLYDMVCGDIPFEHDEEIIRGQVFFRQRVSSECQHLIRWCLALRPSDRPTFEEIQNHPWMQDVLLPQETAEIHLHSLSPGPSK

With O=S(=O)(N[C@@H](CO)Cc1c[nH]c2ccccc12)c1ccc(-c2ccnc3[nH]ccc23)cc1 the Activity [1] was > 75%, the Activity [2] was “Non-Toxic” and the Activity [3] was > 75%. The Activity [4] was > 75%, the Activity [5] was > 75% and the Activity [6] was > 75%. For the same compound, the Activity (Homo sapiens) was > 75% and the Activity [7] was > 75%.
